Legend:
MCF7 = assay: Antiproliferative activity against MCF7 cells by colorimetric MTT assay; assay type: functional, cell-based; conditions: Homo sapiens
How it was run: (§1)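 Proliferation of the human tumour lines DU145, PC-3 and MCF-7 was read out by colorimetric MTT assay. Values come from at least three independent determinations, with standard deviation below 10%.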

L1210 [1] = assay: Antiproliferative activity against L1210 cells by cell numeration; conditions: Mus musculus
[2] = molecular target: Protein farnesyltransferase (Homo sapiens, UniProt P49354+P49356); assay: Inhibition of FTase by fluorescence spectrometry technique; assay type: protein-complex assay
DU-145 [3] = assay: Antiproliferative activity against DU145 cells by colorimetric MTT assay; assay type: functional, cell-based; conditions: Homo sapiens; how it was run: as §1
PC-3 = assay: Antiproliferative activity against PC3 cells by colorimetric MTT assay; assay type: functional, cell-based; conditions: Homo sapiens; how it was run: as §1
L1210 [4] = assay: Antiproliferative activity against L1210 cells by cell numeration at 10 uM; conditions: Mus musculus
DU-145 [5] = assay: Antiproliferative activity against DU145 cells by colorimetric MTT assay at 100 uM; assay type: functional; conditions: Homo sapiens

Row | Structure (SMILES) | IC50 (MCF7) [µM] | IC50 (L1210 [1]) [µM] | IC50 [2] [µM] | IC50 (DU-145 [3]) [µM] | IC50 (PC-3) [µM] | inhibition at 10 µM (L1210 [4]) [%] | inhibition at 100 µM (DU-145 [5]) [%]
1 | N#Cc1ccc(Cn2cncc2CN2CCN(C3c4ccccc4CCc4ccccc43)CC2)cc1 | 45 | 4.85 | 0.31 | 9.55 | 11.4 |  | 
2 | N#Cc1ccc(Cn2cncc2CN2CCCN(C3c4ccccc4N(CCCN4CCOCC4)S(=O)(=O)c4ccccc43)CC2)cc1 (centres undefined) | 33 | 4.57 | 0.0173 | 47.4 | 27.3 |  | 
3 | N#Cc1ccc(Cn2cncc2CN[C@H](CC(=O)N[C@@H](Cc2ccccc2)C(N)=O)Cc2ccccc2)cc1 | > 100 |  | 0.0285 | > 100 | > 100 | 41 | 
4 | CN1c2ccccc2C(N2CCCN(Cc3cncn3Cc3ccc(C#N)cc3)CC2)c2ccccc2S1(=O)=O (centres undefined) | 48 | 4.76 | 0.0448 | 59.8 | 50 |  | 
5 | N#Cc1ccc(Cn2cncc2CN2CCCN(C3c4ccccc4CCc4ccccc43)CC2)cc1 | 41 |  | 0.285 | 51.3 |  | 34 | 
6 | COC(=O)[C@H](Cc1ccccc1)N(C(=O)c1ccccc1)C1CCN(Cc2cncn2Cc2ccc(C#N)cc2)CC1 |  | 4.95 | 0.022 |  |  |  | 
7 | CN1c2ccccc2C(N2CCN(Cc3cncn3Cc3ccc(C#N)cc3)CC2)c2ccccc2S1(=O)=O (centres undefined) | 76 | 3.9 | 0.045 | 100 | 69.4 |  | 
8 | CCCN1c2ccccc2C(N2CCCN(Cc3cncn3Cc3ccc(C#N)cc3)CC2)c2ccccc2S1(=O)=O (centres undefined) |  | 4 | 0.0465 |  | 34.1 |  | 38
9 | CCCCN1c2ccccc2C(N2CCCN(Cc3cncn3Cc3ccc(C#N)cc3)CC2)c2ccccc2S1(=O)=O (centres undefined) | 66 | 3 | 0.043 | 100 |  |  | 

Reference: ChEMBL document CHEMBL1140468, “Design, synthesis and biological evaluation of substituted dioxodibenzothiazepines and dibenzocycloheptanes as farnesyltransferase inhibitors” (Bioorg Med Chem Lett, 2007)
